# Reference: ChEMBL document CHEMBL2375313, “Synthesis, in vitro antitumor evaluation and DNA-binding study of novel tetrahydroquinolines and some derived tricyclic and tetracyclic ring systems” (Eur J Med Chem, 2013)
# Columns and labels:
# Type in all cases: functional
# HOP-92 = assay: Cytotoxicity against human HOP92 cells assessed as growth inhibition at 10 uM after 48 hrs by sulphorhodamine B assay; conditions: HOP-92, 48 h, read-out: GI
# Procedure, shortened: (§1)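 NCI-60 one-dose screen per the NCI Drug Evaluation Branch protocol. Cells given a single 10 µM concentration with 48 h continuous exposure. Growth estimated by sulphorhodamine B protein assay. Result expressed as percentage growth inhibition relative to untreated growth.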
# NCI-H23 = assay: Cytotoxicity against human NCI-H23 cells assessed as growth inhibition at 10 uM after 48 hrs by sulphorhodamine B assay; conditions: NCI-H23, 48 h, read-out: GI; procedure, shortened: as §1
# [1] = Cytotoxicity against human EKVX cells assessed as growth inhibition at 10 uM after 48 hrs by sulphorhodamine B assay; conditions: read-out: GI; procedure, shortened: as §1
# A549 = assay: Cytotoxicity against human A549 cells assessed as growth inhibition at 10 uM after 48 hrs by sulphorhodamine B assay; conditions: A549, 48 h, read-out: GI; procedure, shortened: as §1
# NCI/ADR-RES = assay: Cytotoxicity against human NCI/ADR-RES cells assessed as growth inhibition at 10 uM after 48 hrs by sulphorhodamine B assay; conditions: read-out: GI; procedure, shortened: as §1
# SNB-75 = assay: Cytotoxicity against human SNB75 cells assessed as growth inhibition at 10 uM after 48 hrs by sulphorhodamine B assay; conditions: SNB-75, 48 h, read-out: GI; procedure, shortened: as §1
# U-251 = assay: Cytotoxicity against human U251 cells assessed as growth inhibition at 10 uM after 48 hrs by sulphorhodamine B assay; conditions: U-251, 48 h, read-out: GI; procedure, shortened: as §1
# SNB-19 = assay: Cytotoxicity against human SNB19 cells assessed as growth inhibition at 10 uM after 48 hrs by sulphorhodamine B assay; conditions: SNB-19, 48 h, read-out: GI; procedure, shortened: as §1
# SF-295 = assay: Cytotoxicity against human SF295 cells assessed as growth inhibition at 10 uM after 48 hrs by sulphorhodamine B assay; conditions: SF-295, 48 h, read-out: GI; procedure, shortened: as §1
# DU-145 = assay: Cytotoxicity against human DU145 cells assessed as growth inhibition at 10 uM after 48 hrs by sulphorhodamine B assay; conditions: DU-145, 48 h, read-out: GI; procedure, shortened: as §1
# SF-268 = assay: Cytotoxicity against human SF268 cells assessed as growth inhibition at 10 uM after 48 hrs by sulphorhodamine B assay; conditions: SF-268, 48 h, read-out: GI; procedure, shortened: as §1
# PC-3 = assay: Cytotoxicity against human PC3 cells assessed as growth inhibition at 10 uM after 48 hrs by sulphorhodamine B assay; conditions: PC-3, 48 h, read-out: GI; procedure, shortened: as §1
# UACC-62 = assay: Cytotoxicity against human UACC62 cells assessed as growth inhibition at 10 uM after 48 hrs by sulphorhodamine B assay; conditions: UACC-62, 48 h, read-out: GI; procedure, shortened: as §1
# SK-MEL-2 = assay: Cytotoxicity against human SK-MEL-2 cells assessed as growth inhibition at 10 uM after 48 hrs by sulphorhodamine B assay; conditions: SK-MEL-2, 48 h, read-out: GI; procedure, shortened: as §1
# SK-MEL-5 = assay: Cytotoxicity against human SK-MEL-5 cells assessed as growth inhibition at 10 uM after 48 hrs by sulphorhodamine B assay; conditions: SK-MEL-5, 48 h, read-out: GI; procedure, shortened: as §1
# M14 = assay: Cytotoxicity against human M14 cells assessed as growth inhibition at 10 uM after 48 hrs by sulphorhodamine B assay; conditions: M14, 48 h, read-out: GI; procedure, shortened: as §1
# LOX IMVI = assay: Cytotoxicity against human LOXIMVI cells assessed as growth inhibition at 10 uM after 48 hrs by sulphorhodamine B assay; conditions: read-out: GI; procedure, shortened: as §1
# UO-31 = assay: Cytotoxicity against human UO31 cells assessed as growth inhibition at 10 uM after 48 hrs by sulphorhodamine B assay; conditions: UO-31, 48 h, read-out: GI; procedure, shortened: as §1
# CAKI-1 = assay: Cytotoxicity against human Caki1 cells assessed as growth inhibition at 10 uM after 48 hrs by sulphorhodamine B assay; conditions: CAKI-1, 48 h, read-out: GI; procedure, shortened: as §1
# RXF 393 = assay: Cytotoxicity against human RXF393 cells assessed as growth inhibition at 10 uM after 48 hrs by sulphorhodamine B assay; conditions: RXF 393, 48 h, read-out: GI; procedure, shortened: as §1
# ACHN = assay: Cytotoxicity against human ACHN cells assessed as growth inhibition at 10 uM after 48 hrs by sulphorhodamine B assay; conditions: read-out: GI; procedure, shortened: as §1
# SR = assay: Cytotoxicity against human SR cells assessed as growth inhibition at 10 uM after 48 hrs by sulphorhodamine B assay; conditions: read-out: GI; procedure, shortened: as §1
# A498 = assay: Cytotoxicity against human A498 cells assessed as growth inhibition at 10 uM after 48 hrs by sulphorhodamine B assay; conditions: A498, 48 h, read-out: GI; procedure, shortened: as §1
# RPMI-8226 = assay: Cytotoxicity against human RPMI8226 cells assessed as growth inhibition at 10 uM after 48 hrs by sulphorhodamine B assay; conditions: RPMI-8226, 48 h, read-out: GI; procedure, shortened: as §1
# MOLT-4 = assay: Cytotoxicity against human MOLT4 cells assessed as growth inhibition at 10 uM after 48 hrs by sulphorhodamine B assay; conditions: MOLT-4, 48 h, read-out: GI; procedure, shortened: as §1
# K562 = assay: Cytotoxicity against human K562 cells assessed as growth inhibition at 10 uM after 48 hrs by sulphorhodamine B assay; conditions: K562, 48 h, read-out: GI; procedure, shortened: as §1
# HL-60(TB) = assay: Cytotoxicity against human HL-60(TB) cells assessed as growth inhibition at 10 uM after 48 hrs by sulphorhodamine B assay; conditions: HL-60, 48 h, read-out: GI
# Procedure, shortened: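 NCI-60 one-dose primary screen run to the Drug Evaluation Branch protocol. Cells are exposed to a single 10 µM concentration for 48 h continuously, and growth is read by SRB protein assay. Data are reported as percent growth of treated cells, expressed as % growth inhibition.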
# SK-OV-3 = assay: Cytotoxicity against human SKOV3 cells assessed as growth inhibition at 10 uM after 48 hrs by sulphorhodamine B assay; conditions: SK-OV-3, 48 h, read-out: GI; procedure, shortened: as §1
# CCRF-CEM = assay: Cytotoxicity against human CCRF-CEM cells assessed as growth inhibition at 10 uM after 48 hrs by sulphorhodamine B assay; conditions: read-out: GI; procedure, shortened: as §1
# OVCAR-5 = assay: Cytotoxicity against human OVCAR5 cells assessed as growth inhibition at 10 uM after 48 hrs by sulphorhodamine B assay; conditions: OVCAR-5, 48 h, read-out: GI; procedure, shortened: as §1
# OVCAR-4 = assay: Cytotoxicity against human OVCAR4 cells assessed as growth inhibition at 10 uM after 48 hrs by sulphorhodamine B assay; conditions: OVCAR-4, 48 h, read-out: GI; procedure, shortened: as §1
# IGROV-1 = assay: Cytotoxicity against human IGROV1 cells assessed as growth inhibition at 10 uM after 48 hrs by sulphorhodamine B assay; conditions: IGROV-1, 48 h, read-out: GI; procedure, shortened: as §1
# T47D = assay: Cytotoxicity against human T47D cells assessed as growth inhibition at 10 uM after 48 hrs by sulphorhodamine B assay; conditions: read-out: GI; procedure, shortened: as §1
# Hs-578T = assay: Cytotoxicity against human Hs578T cells assessed as growth inhibition at 10 uM after 48 hrs by sulphorhodamine B assay; conditions: read-out: GI; procedure, shortened: as §1
# NCI-H522 = assay: Cytotoxicity against human NCI-H522 cells assessed as growth inhibition at 10 uM after 48 hrs by sulphorhodamine B assay; conditions: NCI-H522, 48 h, read-out: GI; procedure, shortened: as §1
# HT-29 = assay: Cytotoxicity against human HT-29 cells assessed as growth inhibition at 10 uM after 48 hrs by sulphorhodamine B assay; conditions: HT-29, 48 h, read-out: GI; procedure, shortened: as §1
# MCF7 = assay: Cytotoxicity against human MCF7 cells assessed as growth inhibition at 10 uM after 48 hrs by sulphorhodamine B assay; conditions: MCF7, 48 h, read-out: GI; procedure, shortened: as §1
# MDA-MB-435 = assay: Cytotoxicity against human MDA-MB-435 cells assessed as growth inhibition at 10 uM after 48 hrs by sulphorhodamine B assay; conditions: MDA-MB-435, 48 h, read-out: GI; procedure, shortened: as §1
# HCT-15 = assay: Cytotoxicity against human HCT15 cells assessed as growth inhibition at 10 uM after 48 hrs by sulphorhodamine B assay; conditions: HCT-15, 48 h, read-out: GI; procedure, shortened: as §1
# MDA-MB-468 = assay: Cytotoxicity against human MDA-MB-468 cells assessed as growth inhibition at 10 uM after 48 hrs by sulphorhodamine B assay; conditions: MDA-MB-468, 48 h, read-out: GI; procedure, shortened: as §1
# HCT-116 = assay: Cytotoxicity against human HCT116 cells assessed as growth inhibition at 10 uM after 48 hrs by sulphorhodamine B assay; conditions: HCT-116, 48 h, read-out: GI; procedure, shortened: as §1
smiles,measurement,setting,value
CC1CCCc2c1nc(N)c(C#N)c2-c1ccc(Cl)cc1 (configuration not stated),inhibition of growth at 10 µM,HOP-92,10%
same,inhibition of growth at 10 µM,NCI-H23,< 10%
same,inhibition of growth at 10 µM,[1],39.5%
same,inhibition of growth at 10 µM,A549,< 10%
same,inhibition of growth at 10 µM,NCI/ADR-RES,< 10%
same,inhibition of growth at 10 µM,SNB-75,26.8%
same,inhibition of growth at 10 µM,U-251,< 10%
same,inhibition of growth at 10 µM,SNB-19,20.5%
same,inhibition of growth at 10 µM,SF-295,< 10%
same,inhibition of growth at 10 µM,DU-145,< 10%
same,inhibition of growth at 10 µM,SF-268,11.3%
same,inhibition of growth at 10 µM,PC-3,< 10%
same,inhibition of growth at 10 µM,UACC-62,24.2%
same,inhibition of growth at 10 µM,SK-MEL-2,15%
same,inhibition of growth at 10 µM,SK-MEL-5,< 10%
same,inhibition of growth at 10 µM,M14,< 10%
same,inhibition of growth at 10 µM,LOX IMVI,< 10%
same,inhibition of growth at 10 µM,UO-31,< 10%
same,inhibition of growth at 10 µM,CAKI-1,< 10%
same,inhibition of growth at 10 µM,RXF 393,< 10%
same,inhibition of growth at 10 µM,ACHN,< 10%
same,inhibition of growth at 10 µM,SR,< 10%
same,inhibition of growth at 10 µM,A498,21.7%
same,inhibition of growth at 10 µM,RPMI-8226,18.2%
same,inhibition of growth at 10 µM,MOLT-4,< 10%
same,inhibition of growth at 10 µM,K562,11.8%
same,inhibition of growth at 10 µM,HL-60(TB),< 10%
same,inhibition of growth at 10 µM,SK-OV-3,< 10%
same,inhibition of growth at 10 µM,CCRF-CEM,13.3%
same,inhibition of growth at 10 µM,OVCAR-5,< 10%
same,inhibition of growth at 10 µM,OVCAR-4,10.1%
same,inhibition of growth at 10 µM,IGROV-1,< 10%
same,inhibition of growth at 10 µM,T47D,17.2%
same,inhibition of growth at 10 µM,Hs-578T,25%
same,inhibition of growth at 10 µM,NCI-H522,< 10%
same,inhibition of growth at 10 µM,HT-29,< 10%
same,inhibition of growth at 10 µM,MCF7,31.5%
same,inhibition of growth at 10 µM,MDA-MB-435,< 10%
same,inhibition of growth at 10 µM,HCT-15,< 10%
same,inhibition of growth at 10 µM,MDA-MB-468,36.5%
same,inhibition of growth at 10 µM,HCT-116,< 10%
COc1ccc(-c2c(C#N)c(N)nc3c2CCCC3C)cc1 (configuration not stated),inhibition of growth at 10 µM,HOP-92,20%
same,inhibition of growth at 10 µM,NCI-H23,11%
same,inhibition of growth at 10 µM,[1],< 10%
same,inhibition of growth at 10 µM,A549,15.7%
same,inhibition of growth at 10 µM,NCI/ADR-RES,24.1%
same,inhibition of growth at 10 µM,SNB-75,25.3%
same,inhibition of growth at 10 µM,U-251,20%
same,inhibition of growth at 10 µM,SNB-19,11%
same,inhibition of growth at 10 µM,SF-295,< 10%
same,inhibition of growth at 10 µM,DU-145,< 10%
same,inhibition of growth at 10 µM,SF-268,< 10%
same,inhibition of growth at 10 µM,PC-3,16.2%
same,inhibition of growth at 10 µM,UACC-62,20%
same,inhibition of growth at 10 µM,SK-MEL-2,< 10%
same,inhibition of growth at 10 µM,SK-MEL-5,14.5%
same,inhibition of growth at 10 µM,M14,< 10%
same,inhibition of growth at 10 µM,LOX IMVI,12.3%
same,inhibition of growth at 10 µM,UO-31,< 10%
same,inhibition of growth at 10 µM,CAKI-1,< 10%
same,inhibition of growth at 10 µM,RXF 393,11.1%
same,inhibition of growth at 10 µM,ACHN,< 10%
same,inhibition of growth at 10 µM,SR,36.6%
same,inhibition of growth at 10 µM,A498,< 10%
same,inhibition of growth at 10 µM,RPMI-8226,34.1%
same,inhibition of growth at 10 µM,MOLT-4,21.3%
same,inhibition of growth at 10 µM,K562,28.4%
same,inhibition of growth at 10 µM,HL-60(TB),11.7%
same,inhibition of growth at 10 µM,SK-OV-3,< 10%
same,inhibition of growth at 10 µM,CCRF-CEM,16.3%
same,inhibition of growth at 10 µM,OVCAR-5,< 10%
same,inhibition of growth at 10 µM,OVCAR-4,17.2%
same,inhibition of growth at 10 µM,IGROV-1,< 10%
same,inhibition of growth at 10 µM,T47D,41%
same,inhibition of growth at 10 µM,Hs-578T,< 10%
same,inhibition of growth at 10 µM,NCI-H522,14.6%
same,inhibition of growth at 10 µM,HT-29,< 10%
same,inhibition of growth at 10 µM,MCF7,10%
same,inhibition of growth at 10 µM,MDA-MB-435,< 10%
same,inhibition of growth at 10 µM,HCT-15,25.3%
same,inhibition of growth at 10 µM,MDA-MB-468,15.2%
same,inhibition of growth at 10 µM,HCT-116,15.7%
